Calls of active or inactive are those of the source. No cut-off for these calls is given here. Where a SMILES comes first, the peptide text is derived from it. Bridges are numbered along the chain shown (N, C = ends). [ ]: non-standard residue; d: D form. Pro(3S-OH) = O=C(O)[C@H]1NCC[C@@H]1O; pGlu = O=C1CC[C@@H](C(=O)O)N1
biological target: Sodium-dependent noradrenaline transporter (Homo sapiens, UniProt P23975); assay: Displacement of [3H]nisoxetine from human NET expressed in COS7 cells; format: cell-based; details: COS-7
Sequence (P23975 whole entry): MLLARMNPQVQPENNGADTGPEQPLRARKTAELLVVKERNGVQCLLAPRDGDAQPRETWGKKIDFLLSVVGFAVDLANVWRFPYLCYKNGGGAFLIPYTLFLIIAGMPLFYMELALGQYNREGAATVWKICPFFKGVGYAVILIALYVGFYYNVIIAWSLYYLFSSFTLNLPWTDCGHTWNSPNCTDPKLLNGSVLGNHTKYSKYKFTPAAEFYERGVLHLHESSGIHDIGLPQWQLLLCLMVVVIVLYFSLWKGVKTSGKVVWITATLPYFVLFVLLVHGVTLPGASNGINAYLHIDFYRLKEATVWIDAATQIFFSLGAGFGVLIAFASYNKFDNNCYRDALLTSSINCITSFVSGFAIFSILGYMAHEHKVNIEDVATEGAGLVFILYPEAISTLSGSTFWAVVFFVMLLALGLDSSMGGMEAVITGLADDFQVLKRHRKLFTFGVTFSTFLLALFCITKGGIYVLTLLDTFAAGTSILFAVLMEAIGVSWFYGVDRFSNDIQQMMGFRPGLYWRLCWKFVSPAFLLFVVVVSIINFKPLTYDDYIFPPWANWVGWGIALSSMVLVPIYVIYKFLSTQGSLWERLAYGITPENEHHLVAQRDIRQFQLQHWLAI
In short: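 Membranes from COS-7 cells transfected with human NET were incubated with [3H]nisoxetine (4.3 nM) with or without peptide (1 nM to 100 μM, triplicate) for 1 h at RT. Filter-retained radioactivity was counted by liquid scintillation, and values are given as pIC50. Data are means of 2–5 experiments in triplicate; peptide concentration was set by calibrated HPLC at 214 nm.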

SMILES	Activity
CC(C)C[C@@H]1NC(=O)[C@H](CCCCN)NC(=O)[C@H](CCC(=O)O)NC(=O)CNC(=O)[C@@H]2CSSC[C@H](NC1=O)C(=O)N[C@@H](Cc1cnc[nH]1)C(=O)N1CC[C@H](O)[C@H]1C(=O)N[C@H](C(=O)O)CSSC[C@H](NC(=O)[C@@H](NC(=O)CNC(=O)[C@@H]1CCC(=O)N1)C(C)C)C(=O)N2	inactive
CC(C)C[C@@H]1NC(=O)[C@H](CCCCN)NC(=O)[C@H](CCCNC(=N)N)NC(=O)CNC(=O)[C@@H]2CSSC[C@H](NC1=O)C(=O)N[C@@H](Cc1cnc[nH]1)C(=O)N1CC[C@H](O)[C@H]1C(=O)N[C@H](C(=O)O)CSSC[C@H](NC(=O)[C@@H](NC(=O)CNC(=O)[C@@H]1CCC(=O)N1)C(C)C)C(=O)N2 ([pGlu]GVCCGRKLCH[Pro(3S-OH)]C-OH; disulfide 4-13, 5-10)	inactive
CC(C)C[C@H]1CC(=O)N[C@H]2CSSC[C@H](NC(=O)[C@@H](NC(=O)[C@@H](NC(=O)CNC(=O)[C@@H]3CCC(=O)N3)C(C)C)CSSC[C@@H](C(=O)O)NC(=O)[C@@H]3[C@@H](O)CCN3C(=O)[C@H](Cc3cnc[nH]3)NC2=O)C(=O)NCC(=O)N[C@@H](Cc2ccc(O)cc2)C(=O)N[C@@H](CCCCN)C(=O)N1	Active
CC(C)C[C@@H]1NC(=O)CNC(=O)[C@@H]2CSSC[C@H](NC(=O)[C@H](CC(C)C)NC(=O)[C@H](CCCCN)NC1=O)C(=O)N[C@@H](Cc1cnc[nH]1)C(=O)N1CC[C@H](O)[C@H]1C(=O)N[C@H](C(=O)O)CSSC[C@H](NC(=O)[C@@H](NC(=O)CNC(=O)[C@@H]1CCC(=O)N1)C(C)C)C(=O)N2 ([pGlu]GVCCGLKLCH[Pro(3S-OH)]C-OH; disulfide 4-13, 5-10)	inactive
CC(C)C[C@@H]1NC(=O)[C@H](CCCCN)NC(=O)[C@H](Cc2ccc(O)cc2)NC(=O)CNC(=O)[C@@H]2CSSC[C@H](NC1=O)C(=O)N[C@@H](Cc1cccnc1)C(=O)N1CC[C@H](O)[C@H]1C(=O)N[C@H](C(=O)O)CSSC[C@H](NC(=O)[C@@H](NC(=O)CNC(=O)[C@@H]1CCC(=O)N1)C(C)C)C(=O)N2	Active
CC(C)C[C@@H]1NC(=O)[C@H](CCCCN)NC(=O)[C@H](Cc2ccc(O)cc2)NC(=O)CNC(=O)[C@@H]2CSSC[C@H](NC1=O)C(=O)N[C@@H](Cc1ccc(O)cc1)C(=O)N1CC[C@H](O)[C@H]1C(=O)N[C@H](C(=O)O)CSSC[C@H](NC(=O)[C@@H](NC(=O)CNC(=O)[C@@H]1CCC(=O)N1)C(C)C)C(=O)N2 ([pGlu]GVCCGYKLCY[Pro(3S-OH)]C-OH; disulfide 4-13, 5-10)	Active
CC(C)C[C@@H]1NC(=O)[C@H](CCCCN)NC(=O)[C@H](Cc2ccc(O)cc2)NC(=O)CNC(=O)[C@H]2CSSC[C@@H](NC1=O)C(=O)N[C@@H](Cc1cnc[nH]1)C(=O)N1CC[C@H](O)[C@H]1C(=O)N[C@@H](C(=O)O)CSSC[C@@H](NC(=O)[C@@H](NC(=O)CNC(=O)[C@@H]1CCC(=O)N1)C(C)C)C(=O)N2	inactive
CC(C)C[C@@H]1NC(=O)[C@H](CCCCN)NC(=O)[C@H](Cc2c[nH]c3ccccc23)NC(=O)CNC(=O)[C@@H]2CSSC[C@H](NC1=O)C(=O)N[C@@H](Cc1cnc[nH]1)C(=O)N1CC[C@H](O)[C@H]1C(=O)N[C@H](C(=O)O)CSSC[C@H](NC(=O)[C@@H](NC(=O)CNC(=O)[C@@H]1CCC(=O)N1)C(C)C)C(=O)N2	inactive
COc1ccc(C[C@H]2CC(=O)N[C@@H](CCCCN)C(=O)N[C@@H](CC(C)C)C(=O)N[C@H]3CSSC[C@H](NC(=O)[C@@H](NC(=O)[C@@H](NC(=O)CNC(=O)[C@@H]4CCC(=O)N4)C(C)C)CSSC[C@@H](C(=O)O)NC(=O)[C@@H]4[C@@H](O)CCN4C(=O)[C@H](Cc4cnc[nH]4)NC3=O)C(=O)NCC(=O)N2)cc1	inactive
CC(C)C[C@@H]1NC(=O)[C@H](CCCCN)NC(=O)[C@H](CCC(N)=O)NC(=O)CNC(=O)[C@@H]2CSSC[C@H](NC1=O)C(=O)N[C@@H](Cc1cnc[nH]1)C(=O)N1CC[C@H](O)[C@H]1C(=O)N[C@H](C(=O)O)CSSC[C@H](NC(=O)[C@@H](NC(=O)CNC(=O)[C@@H]1CCC(=O)N1)C(C)C)C(=O)N2 ([pGlu]GVCCGQKLCH[Pro(3S-OH)]C-OH; disulfide 4-13, 5-10)	inactive

Source: ChEMBL document CHEMBL1154792, “chi-Conopeptide pharmacophore development: toward a novel class of norepinephrine transporter inhibitor (Xen2174) for pain” (J Med Chem, 2009)
